Assay results: ChEMBL document CHEMBL4402599 (J Med Chem, 2020)
Values belong to the compound of their own block, whether it stands above or below them.

What was measured:
[1] = Drug degradation at 4 degree C measured after 3 weeks by 31P-NMR analysis; format: physicochemical; conditions: read-out: Drug degradation
[2] = Drug metabolism assessed as catalytic hydrogenolysis by measuring beta-D-glucopyranosyl 1,3,4-trisphosphate triethylammonium formation by 31P-NMR analysis
[3] = target: T1, Inositol 1,4,5-trisphosphate-gated calcium channel ITPR1 (Rattus norvegicus, UniProt P29994); assay: Agonist activity at rat IP3R1 expressed in HEK cells assessed as increase in calcium release in cytosol by measuring fluorescence signal by Mag-Fluo4 dye based assay; format: cell-based
T1 sequence (P29994 whole entry): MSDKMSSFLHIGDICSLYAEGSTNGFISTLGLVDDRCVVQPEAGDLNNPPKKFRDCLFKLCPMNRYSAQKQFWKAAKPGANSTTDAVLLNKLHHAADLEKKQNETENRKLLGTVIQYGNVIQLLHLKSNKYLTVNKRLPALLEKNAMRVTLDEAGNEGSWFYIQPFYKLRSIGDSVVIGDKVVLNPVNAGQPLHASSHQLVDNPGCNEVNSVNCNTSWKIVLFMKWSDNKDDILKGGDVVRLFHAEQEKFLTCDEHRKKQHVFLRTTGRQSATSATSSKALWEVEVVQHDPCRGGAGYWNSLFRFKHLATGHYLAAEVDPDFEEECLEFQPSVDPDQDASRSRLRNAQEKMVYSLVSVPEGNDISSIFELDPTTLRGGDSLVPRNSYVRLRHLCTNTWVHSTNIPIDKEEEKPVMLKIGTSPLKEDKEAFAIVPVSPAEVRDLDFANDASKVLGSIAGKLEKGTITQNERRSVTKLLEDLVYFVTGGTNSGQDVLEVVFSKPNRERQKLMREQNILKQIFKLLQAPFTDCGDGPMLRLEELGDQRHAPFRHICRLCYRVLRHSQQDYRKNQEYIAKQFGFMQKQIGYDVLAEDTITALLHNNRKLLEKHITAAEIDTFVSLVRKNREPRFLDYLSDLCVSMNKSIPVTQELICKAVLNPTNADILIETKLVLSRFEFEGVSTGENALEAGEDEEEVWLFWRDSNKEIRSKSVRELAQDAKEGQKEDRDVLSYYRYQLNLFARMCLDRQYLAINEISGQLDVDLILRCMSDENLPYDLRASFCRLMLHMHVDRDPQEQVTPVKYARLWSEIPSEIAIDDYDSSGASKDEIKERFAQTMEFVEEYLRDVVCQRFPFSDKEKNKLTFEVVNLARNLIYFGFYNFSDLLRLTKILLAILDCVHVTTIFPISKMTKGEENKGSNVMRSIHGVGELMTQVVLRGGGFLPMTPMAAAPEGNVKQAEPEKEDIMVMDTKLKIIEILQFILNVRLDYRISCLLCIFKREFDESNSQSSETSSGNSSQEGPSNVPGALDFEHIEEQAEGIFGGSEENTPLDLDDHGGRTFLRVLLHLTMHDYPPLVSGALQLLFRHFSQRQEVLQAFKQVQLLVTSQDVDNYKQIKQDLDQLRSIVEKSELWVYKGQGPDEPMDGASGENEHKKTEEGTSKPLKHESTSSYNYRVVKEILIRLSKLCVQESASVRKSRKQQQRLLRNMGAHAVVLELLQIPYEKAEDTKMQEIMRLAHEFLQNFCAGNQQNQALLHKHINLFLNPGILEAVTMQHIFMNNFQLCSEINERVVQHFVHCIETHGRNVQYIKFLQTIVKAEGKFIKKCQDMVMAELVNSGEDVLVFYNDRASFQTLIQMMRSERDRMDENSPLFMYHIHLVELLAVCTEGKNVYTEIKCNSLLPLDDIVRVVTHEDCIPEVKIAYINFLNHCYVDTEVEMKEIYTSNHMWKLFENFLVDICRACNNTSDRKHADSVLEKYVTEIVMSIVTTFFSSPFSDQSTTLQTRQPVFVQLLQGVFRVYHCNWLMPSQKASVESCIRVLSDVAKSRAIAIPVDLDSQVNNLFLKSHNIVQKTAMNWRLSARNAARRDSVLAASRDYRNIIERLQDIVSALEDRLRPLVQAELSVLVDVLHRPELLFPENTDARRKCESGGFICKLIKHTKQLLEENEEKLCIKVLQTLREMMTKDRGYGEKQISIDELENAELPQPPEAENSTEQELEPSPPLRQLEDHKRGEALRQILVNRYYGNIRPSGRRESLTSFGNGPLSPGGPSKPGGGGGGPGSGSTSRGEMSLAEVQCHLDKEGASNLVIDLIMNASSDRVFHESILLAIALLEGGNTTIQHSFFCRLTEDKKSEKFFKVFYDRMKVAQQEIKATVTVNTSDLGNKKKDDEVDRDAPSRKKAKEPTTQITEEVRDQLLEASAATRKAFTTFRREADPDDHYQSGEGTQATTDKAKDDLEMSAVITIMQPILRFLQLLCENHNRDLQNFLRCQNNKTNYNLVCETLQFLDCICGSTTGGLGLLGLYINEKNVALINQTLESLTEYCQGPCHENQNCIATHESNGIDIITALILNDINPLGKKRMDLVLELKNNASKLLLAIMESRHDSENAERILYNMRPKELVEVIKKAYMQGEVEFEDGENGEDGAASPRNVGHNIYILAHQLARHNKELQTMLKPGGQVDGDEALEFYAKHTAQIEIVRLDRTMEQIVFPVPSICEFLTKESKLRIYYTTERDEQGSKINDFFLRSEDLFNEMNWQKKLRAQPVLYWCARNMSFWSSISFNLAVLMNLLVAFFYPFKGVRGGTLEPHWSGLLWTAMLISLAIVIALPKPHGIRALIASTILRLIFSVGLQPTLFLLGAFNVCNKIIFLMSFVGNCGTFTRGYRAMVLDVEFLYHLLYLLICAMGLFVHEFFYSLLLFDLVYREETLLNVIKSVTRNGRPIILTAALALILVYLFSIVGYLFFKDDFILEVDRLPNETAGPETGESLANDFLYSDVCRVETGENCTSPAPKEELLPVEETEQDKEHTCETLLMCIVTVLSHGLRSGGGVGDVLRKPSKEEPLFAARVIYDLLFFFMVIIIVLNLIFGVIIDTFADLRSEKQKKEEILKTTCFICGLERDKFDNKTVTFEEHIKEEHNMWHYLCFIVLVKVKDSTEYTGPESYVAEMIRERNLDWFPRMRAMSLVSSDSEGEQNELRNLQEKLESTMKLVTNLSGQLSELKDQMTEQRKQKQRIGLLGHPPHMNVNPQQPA

[4] = target: T1, Inositol 1,4,5-trisphosphate-gated calcium channel ITPR1; assay: Displacement of [3H]-IP3 from IP3R1 in Wistar rat cerebellar membrane measured after 5 mins by liquid scintillation counting method; format: cell membranes, Cerebellum
[5] = target: Inositol 1,4,5-trisphosphate-gated calcium channel ITPR1 (Rattus norvegicus) (UniProt P29994); assay: Ratio of EC50 for agonist activity at rat IP3R1 expressed in HEK cells assessed as increase in calcium release in cytosol by measuring fluorescence signal by Mag-Fluo4 dye based assay to Kd for binding affinity to IP3R1 in Wistar rat cerebellar membrane; format: cell-based
Method in brief: (§1)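 Ratio of EC50 from Mag-Fluo-4 Ca2+ release in permeabilized rat IP3R1-HEK cells to Kd from [3H]-IP3 competition with rat cerebellar membranes. Calculated from the difference of log values (pEC50 − pKd); given as mean with 95% CI.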

[6] = target: Inositol 1,4,5-trisphosphate-gated calcium channel ITPR1 (Rattus norvegicus) (UniProt P29994); assay: Agonist activity at rat IP3R1 expressed in HEK cells assessed as increase in calcium release in cytosol by measuring fluorescence signal by Mag-Fluo4 dye based assay relative to control; format: cell-based
Method in brief: (§2)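 HEK-293 cells lacking all three IP3R subtypes (CRISPR), stably transfected with rat IP3R1 (S1 splice site absent), G418-selected monoclonal line. ER loaded with Mag-Fluo-4 AM (20 μM, 1 h, 22 °C), saponin-permeabilized, in Ca2+-free cytosol-like medium, pH 7.0, 220 nM free Ca2+. MgATP 1.5 mM loads stores, CPA 10 μM added, ligand 60 s later. Read-out is fluorescence at 485/520 nm, 20 °C. Release is % of (Ffull − Fempty). Hill fit; 5–11 experiments in duplicate.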

[7] = Stability of compound in D2O at pH 7 under room temperature measured after 2 months by H-NMR spectroscopy; format: physicochemical; conditions: buffer, pH 7, 1461 h
Method in brief: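 Triethylammonium salt left in D2O at pH 7, room temperature; degradation followed over time.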

[8] = Stability of compound assessed as acidic hydrolysis at pH 1 measured after 1 day by H-NMR spectroscopy; format: physicochemical; conditions: buffer, pH 1, 24 h
Method in brief: (§3)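 Hydrolysis followed after 1 day at pH 1 or at pH 14.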

[9] = Stability of compound assessed as basic hydrolysis at pH 14 measured after 1 day by H-NMR spectroscopy; format: physicochemical; conditions: buffer, pH 14, 24 h; method in brief: as §3
[10] = Stability of compound assessed as basic hydrolysis at pH 10 measured after 1 week by H-NMR spectroscopy; format: physicochemical; conditions: buffer, pH 10, 168 h
Method in brief: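 Kept at pH 10 for one week and checked for degradation.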

[11] = target: Inositol 1,4,5-trisphosphate-gated calcium channel ITPR1 (Rattus norvegicus) (UniProt P29994); assay: Agonist activity at rat IP3R1 expressed in HEK cells assessed as increase in calcium release in cytosol by measuring fluorescence signal at 300 uM by Mag-Fluo4 dye based assay relative to control; format: cell-based; method in brief: as §2
[12] = target: T1, Inositol 1,4,5-trisphosphate-gated calcium channel ITPR1; assay: Partial agonist activity at rat IP3R1 expressed in HEK cells assessed as increase in calcium release in cytosol by measuring fluorescence signal by Mag-Fluo4 dye based assay; format: cell-based; method in brief: as §2
[13] = target: Inositol 1,4,5-trisphosphate-gated calcium channel ITPR1 (Rattus norvegicus) (UniProt P29994); assay: Partial agonist activity at rat IP3R1 expressed in HEK cells assessed as increase in calcium release in cytosol by measuring fluorescence signal by Mag-Fluo4 dye based assay relative to inositol-1,4,5-triphosphate; format: cell-based; method in brief: as §2
[14] = target: Inositol 1,4,5-trisphosphate-gated calcium channel ITPR1 (Rattus norvegicus) (UniProt P29994); assay: Ratio of EC50 for partial agonist activity at rat IP3R1 expressed in HEK cells assessed as increase in calcium release in cytosol by measuring fluorescence signal by Mag-Fluo4 dye based assay to Kd for binding affinity to IP3R1 in Wistar rat cerebellar membrane; format: cell-based; method in brief: as §1
[15] = target: Inositol 1,4,5-trisphosphate-gated calcium channel ITPR1 (Rattus norvegicus) (UniProt P29994); assay: Ratio of EC39 for partial agonist activity at rat IP3R1 expressed in HEK cells assessed as increase in calcium release in cytosol by measuring fluorescence signal by Mag-Fluo4 dye based assay to Kd for binding affinity to IP3R1 in Wistar rat cerebellar membrane; format: cell-based

degraded at 504 h [1]: 30%
SMILES: O=P(OCc1ccccc1)(OCc1ccccc1)O[C@@H]1O[C@H](COCc2ccccc2)[C@@H](OP(=O)(OCc2ccccc2)OCc2ccccc2)[C@H](OP(=O)(OCc2ccccc2)OCc2ccccc2)[C@H]1OCc1ccccc1
Drug metabolism [2]: Metabolite detected

EC50 [3]: 0.024 µM
Kd [4]: 0.0014 µM
Ratio [5]: 17
SMILES: Nc1ncnc2c1ncn2[C@@H]1O[C@H](CO)[C@@H](O[C@H]2O[C@H](CO)[C@@H](OP(=O)(O)O)[C@H](OP(=O)(O)O)[C@H]2O)[C@H]1OP(=O)(O)O [ADENOPHOSTIN A]

EC50 [3]: 0.08 µM
Activity [6]: 75.2%
Kd [4]: 0.0112 µM
Stability [7]: Stable
Ratio [5]: 7
Stability [8]: Unstable
Stability [9]: Unstable
Stability [10]: Stable
SMILES: CCN(CC)CC.CCN(CC)CC.CCN(CC)CC.O=P(O)(O)O[C@@H]1O[C@H](CO)[C@@H](OP(=O)(O)O)[C@H](OP(=O)(O)O)[C@H]1O

EC50 [3]: 2.96 µM
Activity [6]: 78.8%
Kd [4]: 0.129 µM
Stability [7]: Stable
Ratio [5]: 23
Stability [8]: Unstable
Stability [9]: Unstable
Stability [10]: Stable
SMILES: CCN(CC)CC.CCN(CC)CC.CCN(CC)CC.O=P(O)(O)O[C@H]1O[C@H](CO)[C@@H](OP(=O)(O)O)[C@H](OP(=O)(O)O)[C@H]1O

Activity [11]: 5.9%
SMILES: CO[C@H]1O[C@H](COP(=O)(O)O)[C@@H](OP(=O)(O)O)[C@H](O)[C@H]1OP(=O)(O)O

Activity [11]: 4.3%
SMILES: CO[C@H]1O[C@H](COP(=O)(O)O)[C@@H](O)[C@H](OP(=O)(O)O)[C@H]1OP(=O)(O)O

EC50 [12]: 104 µM
Activity [13]: 53.1%
Kd [4]: 0.549 µM
Ratio [14]: 191
Ratio [15]: 462
SMILES: CO[C@@H]1O[C@@H](COP(=O)(O)O)[C@H](OP(=O)(O)O)[C@@H](O)[C@@H]1OP(=O)(O)O

EC50 [12]: 87.7 µM
Activity [13]: 56.2%
Kd [4]: 1.23 µM
Ratio [14]: 71
Ratio [15]: 132
SMILES: CO[C@@H]1O[C@@H](COP(=O)(O)O)[C@H](O)[C@@H](OP(=O)(O)O)[C@@H]1OP(=O)(O)O
